Here are results for 13 compounds from ChEMBL document CHEMBL1122071, “Avermectin acyl derivatives with anthelmintic activity” (1982).

Holding throughout (format): functional
Assay [1] deals with Trichostrongylus colubriformis. As to the kind of experiment: Minimal dose necessary to eliminate > 83% of Trichostrongylus colubriformis infection in gerbils.
Assay [2] has as its system Cooperia oncophora. Description: Anthelmintic efficacy against adult Cooperia oncopphora (C.o) in sheep at dose of 0.25 mg/kg administered orally. The note with it: route oral. A digest of the protocol: (§1)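 Lambs experimentally infected with mixed gastrointestinal nematodes (H. contortus, O. circumcincta, T. axei, T. colubriformis, C. oncophora, Oe. columbianum) were dosed orally, 1–3 sheep per dose. An untreated infected group of 6 was included, with worm burdens given as the geometric mean number of worms per lamb. Efficacy was scored against adult and, where listed, EL4 stages.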

In assay [3] the test system is Haemonchus contortus. As to the kind of experiment: Anthelmintic efficacy against adult Haemonchus contortus (H.c) in sheep at dose of 0.25 mg/kg administered orally. The following applies: route oral. A digest of the protocol:
as §1

The subject of assay [4] is Oesophagostomum columbianum. As to the kind of experiment: Anthelmintic efficacy against Oseophagostomum columbianum (Oe. c) in sheep at dose of 0.25 mg/kg administered orally. The note with it: route oral. A digest of the protocol:
as §1

Assay [5] deals with Teladorsagia circumcincta. As to the kind of experiment: Anthelmintic efficacy against adult Ostertagia circumcincta (O. c) in sheep at dose of 0.25 mg/kg administered orally. The note with it: route oral. A digest of the protocol: as §1
For assay [6], the system named is Trichostrongylus axei. Description: Anthelmintic efficacy against Trichostrongylus axei (T.a) in sheep at dose of 0.25 mg/kg administered orally. The following applies: route oral. In a few lines:
as §1

Assay [7] has as its system Trichostrongylus colubriformis. As to the kind of experiment: Anthelmintic efficacy against Trichostrongylus colubriformis (T.c) in sheep at dose of 0.25 mg/kg administered orally. The following applies: route oral. A digest of the protocol:
as §1

The subject of assay [8] is Cooperia oncophora. Description: Anthelmintic efficacy against adult Cooperia oncopphora (C.o) in sheep at dose of 0.25 mg/kg administered orally; 60-89%. A digest of the protocol: as §1
The subject of assay [9] is Haemonchus contortus. Description: Anthelmintic efficacy against adult Haemonchus contortus (H.c) in sheep at dose of 0.25 mg/kg administered orally; 20-59%. A digest of the protocol: as §1
Assay [10] relates to Oesophagostomum columbianum. As to the kind of experiment: Anthelmintic efficacy against Oseophagostomum columbianum (Oe. c) in sheep at dose of 0.25 mg/kg administered orally; 20-59%. In a few lines:
as §1

Assay [11] has as its system Teladorsagia circumcincta. As to the kind of experiment: Anthelmintic efficacy against adult Ostertagia circumcincta (O. c) in sheep at dose of 0.25 mg/kg administered orally; 0-19%. A digest of the protocol: as §1
Assay [12] relates to Trichostrongylus axei. Description: Anthelmintic efficacy against Trichostrongylus axei (T.a) in sheep at dose of 0.25 mg/kg administered orally; 0-19%. In a few lines: as §1
Assay [13] deals with Trichostrongylus colubriformis. As to the kind of experiment: Anthelmintic efficacy against Trichostrongylus colubriformis (T.c) in sheep at dose of 0.25 mg/kg administered orally; 0-19%. In a few lines:
as §1

Structures are written as SMILES.

In assay [1], `CCCCCCCC(=O)O[C@H]1[C@H](C)O[C@@H](O[C@H]2[C@H](C)O[C@@H](O[C@@H]3/C(C)=C/C[C@@H]4C[C@@H](C[C@]5(C=C[C@H](C)[C@@H]([C@@H](C)CC)O5)O4)OC(=O)[C@@H]4C=C(C)[C@@H](O)[C@H]5OC/C(=C\C=C\[C@@H]3C)[C@]54O)C[C@H]2OC)C[C@H]1OC` gave a Dose of 0.125 mg/kg.

With `CC[C@H](C)[C@H]1O[C@]2(C=C[C@@H]1C)C[C@@H]1C[C@@H](C/C=C(\C)[C@@H](O[C@H]3C[C@@H](OC)[C@@H](O[C@H]4C[C@@H](OC)[C@@H](O[Si](C)(C)C(C)(C)C)[C@H](C)O4)[C@H](C)O3)[C@@H](C)/C=C/C=C3\CO[C@@H]4[C@H](O[Si](C)(C)C(C)(C)C)C(C)=C[C@@H](C(=O)O1)[C@]34O)O2`, the Dose in [1] was greater than 2.5 mg/kg.

For the compound `CC[C@H](C)[C@H]1O[C@]2(C=C[C@@H]1C)C[C@@H]1C[C@@H](C/C=C(\C)[C@@H](O[C@H]3C[C@@H](OC)[C@@H](O[C@H]4C[C@@H](OC)[C@@H](OC(=O)CNC(C)=O)[C@H](C)O4)[C@H](C)O3)[C@@H](C)/C=C/C=C3\CO[C@@H]4[C@H](O)C(C)=C[C@@H](C(=O)O1)[C@]34O)O2`, the Dose in assay [1] amounted to 0.025 mg/kg.

For `CC[C@H](C)[C@H]1O[C@]2(CC(O)[C@@H]1C)C[C@@H]1C[C@@H](C/C=C(\C)[C@@H](OC3CC(OC)C(OC4CC(OC)C(OC(C)=O)C(C)O4)C(C)O3)[C@@H](C)/C=C/C=C3\CO[C@@H]4[C@H](OC)C(C)=C[C@@H](C(=O)O1)[C@]34O)O2` (stereo not given in full), the Efficacy (in the assay with Cooperia oncophora [2]; in the assay on Haemonchus contortus [3]; in assay [4]; in [5]; in the assay on Trichostrongylus axei [6]; in assay [7]) was greater than 90% throughout. In assay [1], this compound displayed a Dose of 0.06 mg/kg.

Regarding `CC[C@H](C)[C@H]1O[C@]2(C=C[C@@H]1C)C[C@@H]1C[C@@H](C/C=C(\C)[C@@H](O[C@H]3C[C@@H](OC)[C@@H](O[C@H]4C[C@@H](OC)[C@@H](O)[C@H](C)O4)[C@H](C)O3)[C@@H](C)/C=C/C=C3\CO[C@@H]4[C@H](O[Si](C)(C)C(C)(C)C)C(C)=C[C@@H](C(=O)O1)[C@]34O)O2`, the Dose in [1] was greater than 2.5 mg/kg.

Take `CC[C@H](C)[C@H]1O[C@]2(C=C[C@@H]1C)C[C@@H]1C[C@@H](C/C=C(\C)[C@@H](O[C@H]3C[C@@H](OC)[C@@H](O[C@H]4C[C@@H](OC)[C@@H](OC(=O)N(C)C)[C@H](C)O4)[C@H](C)O3)[C@@H](C)/C=C/C=C3\CO[C@@H]4[C@H](O)C(C)=C[C@@H](C(=O)O1)[C@]34O)O2`: in assay [1], the Dose was found to be 0.06 mg/kg.

As for `CC[C@H](C)[C@H]1O[C@]2(C=C[C@@H]1C)C[C@@H]1C[C@@H](C/C=C(\C)[C@@H](O[C@H]3C[C@@H](OC)[C@@H](O[C@H]4C[C@@H](OC)[C@@H](OC(=O)C(C)(C)C)[C@H](C)O4)[C@H](C)O3)[C@@H](C)/C=C/C=C3\CO[C@@H]4[C@H](O)C(C)=C[C@@H](C(=O)O1)[C@]34O)O2`, in assay [1], the Dose worked out at 0.5 mg/kg.

On to `CC[C@H](C)[C@H]1O[C@]2(CC(OC(C)=O)[C@@H]1C)C[C@@H]1C[C@@H](C/C=C(\C)[C@@H](OC3CC(OC)C(OC4CC(OC)C(O)C(C)O4)C(C)O3)[C@@H](C)/C=C/C=C3\CO[C@@H]4[C@H](OC)C(C)=C[C@@H](C(=O)O1)[C@]34O)O2` (stereo not given in full), for which the Efficacy is recorded as 60% with Cooperia oncophora [8]; 20% in the assay with Haemonchus contortus [9]; 20% in assay [10]; 0% in assay [11]; 0% in the assay on Trichostrongylus axei [12]; 0% in assay [13]. Further, the Dose in assay [1] stood at 0.25 mg/kg.

For the compound `CC[C@H](C)[C@H]1O[C@]2(CC(OC(C)=O)[C@@H]1C)C[C@@H]1C[C@@H](C/C=C(\C)[C@@H](OC3CC(OC)C(OC4CC(OC)C(OC(C)=O)C(C)O4)C(C)O3)[C@@H](C)/C=C/C=C3\CO[C@@H]4[C@H](OC(C)=O)C(C)=C[C@@H](C(=O)O1)[C@]34O)O2` (stereo not given in full), the Dose in assay [1] stood at 0.5 mg/kg.

On to `CC[C@H](C)[C@H]1O[C@]2(C=C[C@@H]1C)C[C@@H]1C[C@@H](C/C=C(\C)[C@@H](O[C@H]3C[C@@H](OC)[C@@H](O[C@H]4C[C@@H](OC)[C@@H](OC(N)=O)[C@H](C)O4)[C@H](C)O3)[C@@H](C)/C=C/C=C3\CO[C@@H]4[C@H](O)C(C)=C[C@@H](C(=O)O1)[C@]34O)O2`, for which, in [1], the Dose was 0.025 mg/kg.

Take `CC[C@H](C)[C@H]1O[C@]2(CC(O)[C@@H]1C)C[C@@H]1C[C@@H](C/C=C(\C)[C@@H](OC3CC(OC)C(OC4CC(OC)C(O)C(C)O4)C(C)O3)[C@@H](C)/C=C/C=C3\CO[C@@H]4[C@H](O)C(C)=C[C@@H](C(=O)O1)[C@]34O)O2` (stereo not given in full) [AVERMECTIN B2A]: the Dose in assay [1] came out at 0.0125 mg/kg.

`CCC(C)[C@H]1O[C@]2(CC(OC(C)=O)[C@@H]1C)C[C@@H]1C[C@@H](C/C=C(\C)[C@@H](OC3CC(OC)C(OC4CC(OC)C(OC(C)=O)C(C)O4)C(C)O3)[C@@H](C)/C=C/C=C3\COc4cc(C)cc(c43)C(=O)O1)O2` (stereo not given in full) came in with a Dose in [1] greater than 2.5 mg/kg.

In assay [1], `CC[C@H](C)[C@H]1O[C@]2(C=C[C@@H]1C)C[C@@H]1C[C@@H](C/C=C(\C)[C@@H](O[C@H]3C[C@@H](OC)[C@@H](O[C@H]4C[C@@H](OC)[C@@H](O)[C@H](C)O4)[C@H](C)O3)[C@@H](C)/C=C/C=C3\CO[C@@H]4[C@H](OC(C)=O)C(C)=C[C@@H](C(=O)O1)[C@]34O)O2` registered a Dose of 0.125 mg/kg.
